What is called MIC is the smallest concentration in the dilution series that meets the test's criterion for growth inhibition. Lower therefore signals greater potency.

In brackets after ≈: the same amount, converted by molar mass. Activity calls are given as the source filed them.

The first assay deals with Escherichia coli. The assay is described as follows: Antibacterial activity against Escherichia coli at 20 umol/ml after 24 hrs by Kirby-Bauer's disk diffusion assay. In kind it is functional. Summed up:
(§1)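 Kirby-Bauer disc diffusion. Compounds were dissolved in acetone and serially diluted. Sterile 6 mm discs were soaked in the solutions and dried. 1 ml of bacterial broth culture was spread on Mueller-Hinton agar plates and the discs were placed aseptically. Plates were incubated upright at 37 °C for 24 h and the inhibition zone was measured with a scale.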
On the technique in general: A growth-free zone around the sample is the usual read-out of agar diffusion tests.
Consider `COc1cc(/C=C/C(=O)CC(=O)/C=C/c2ccc(OC(=O)/C=C/C=C/c3ccc(O)c(O)c3)c(OC)c2)ccc1OC(=O)/C=C/C=C/c1ccc(O)c(O)c1`, for which the “inhibition zone (IZ)” value is given as 16 mm.
The same measure, in the same setting: under `COc1cc(/C=C/C(=O)CC(=O)/C=C/c2ccc(O)c(OC)c2)ccc1O` [CURCUMIN] stands 10 mm; under `COc1cc(/C=C/C(=O)CC(=O)/C=C/c2ccc(OC(=O)[C@@H](N)C(C)C)c(OC)c2)ccc1O` [MONOVALINOYL CURCUMIN], 13 mm.

The test system of the next assay is Klebsiella aerogenes. The assay is described as follows: Antibacterial activity against Klebsiella aerogenes after 18 hrs by broth microdilution susceptibility test. Type of assay: functional. A digest of the protocol: (§2)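 Broth microdilution in Mueller-Hinton broth at pH 7.4. Inoculum came from a broth culture grown 4–6 h to log phase. Compound dilutions were […]. Tubes were shaken and incubated at 37 °C for 18 h, then read for turbidity. MIC is the lowest concentration with no turbidity. Each test was run in triplicate and MICs come from at least two repetitions.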
On the technique in general: Broth dilution looks for growth in wells or tubes with falling amounts of substance.
`COc1cc(/C=C/C(=O)CC(=O)/C=C/c2ccc(OC(=O)/C=C/C=C/c3ccc(O)c(O)c3)c(OC)c2)ccc1OC(=O)/C=C/C=C/c1ccc(O)c(O)c1`: the MIC was found to be 20 mM (≈ 14900 µg/mL). In other words, the millimolar range.
With `COc1cc(/C=C/C(=O)CC(=O)/C=C/c2ccc(O)c(OC)c2)ccc1O` [CURCUMIN], the outcome was inactive.
Turning to `COc1cc(/C=C/C(=O)CC(=O)/C=C/c2ccc(OC(=O)[C@@H](N)C(C)C)c(OC)c2)ccc1O` [MONOVALINOYL CURCUMIN], the MIC was found to be 5 mM (≈ 2340 µg/mL). That is a millimolar value.

For a further assay, the system named is Escherichia coli. As to the kind of experiment: Antibacterial activity against Escherichia coli at 10 umol/ml after 24 hrs by Kirby-Bauer's disk diffusion assay. Type of assay: functional. A digest of the protocol: as §1
In the case of `COc1cc(/C=C/C(=O)CC(=O)/C=C/c2ccc(OC(=O)[C@@H](N)C(C)C)c(OC)c2)ccc1O` [MONOVALINOYL CURCUMIN], the “inhibition zone (IZ)” value is given as 11 mm.

For a further assay, the system named is Escherichia coli. The assay is described as follows: Antibacterial activity against Escherichia coli after 18 hrs by broth microdilution susceptibility test. In kind it is functional. A digest of the protocol:
as §2
In turn, `COc1cc(/C=C/C(=O)CC(=O)/C=C/c2ccc(OC(=O)/C=C/C=C/c3ccc(O)c(O)c3)c(OC)c2)ccc1OC(=O)/C=C/C=C/c1ccc(O)c(O)c1` came in with a minimum inhibitory concentration (MIC) of 10 mM (≈ 7450 µg/mL).
The same measure, in the same setting: the same measure for `COc1cc(/C=C/C(=O)CC(=O)/C=C/c2ccc(O)c(OC)c2)ccc1O` [CURCUMIN]: 20 mM (≈ 7370 µg/mL); for `COc1cc(/C=C/C(=O)CC(=O)/C=C/c2ccc(OC(=O)[C@@H](N)C(C)C)c(OC)c2)ccc1O` [MONOVALINOYL CURCUMIN]: 10 mM (≈ 4680 µg/mL).

The next assay deals with Micrococcus. The assay is described as follows: Antibacterial activity against Micrococcus at 5 umol/ml after 24 hrs by Kirby-Bauer's disk diffusion assay. Type of assay: functional. A digest of the protocol: as §1
As for `COc1cc(/C=C/C(=O)CC(=O)/C=C/c2ccc(OC(=O)[C@@H](N)C(C)C)c(OC)c2)ccc1O` [MONOVALINOYL CURCUMIN], the “inhibition zone (IZ)” value is on record as 19 mm.

The test system of the next assay is Enterobacter cloacae. The assay is described as follows: Antibacterial activity against Enterobacter cloacae at 20 umol/ml after 24 hrs by Kirby-Bauer's disk diffusion assay. In kind it is functional. A digest of the protocol: as §1
`COc1cc(/C=C/C(=O)CC(=O)/C=C/c2ccc(OC(=O)/C=C/C=C/c3ccc(O)c(O)c3)c(OC)c2)ccc1OC(=O)/C=C/C=C/c1ccc(O)c(O)c1`: the “inhibition zone (IZ)” value is 18 mm.
Turning to `COc1cc(/C=C/C(=O)CC(=O)/C=C/c2ccc(OC(=O)[C@@H](N)C(C)C)c(OC)c2)ccc1O` [MONOVALINOYL CURCUMIN], the “inhibition zone (IZ)” value was found to be 25 mm.

In another assay the test system is Enterobacter cloacae. The assay is described as follows: Antibacterial activity against Enterobacter cloacae at 10 umol/ml after 24 hrs by Kirby-Bauer's disk diffusion assay. In kind it is functional. A digest of the protocol: as §1
For `COc1cc(/C=C/C(=O)CC(=O)/C=C/c2ccc(OC(=O)/C=C/C=C/c3ccc(O)c(O)c3)c(OC)c2)ccc1OC(=O)/C=C/C=C/c1ccc(O)c(O)c1`, the “inhibition zone (IZ)” value amounted to 14 mm.

The next assay deals with Penicillium chrysogenum. The assay is described as follows: Antifungal activity against Penicillium notatum at 20 umol/ml after 48 hrs. In kind it is functional. A digest of the protocol:
(§3)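 Clinical fungal isolates were subcultured on Sabouraud dextrose agar. For the inoculum, cultures were grown on Sabouraud dextrose agar for 48 h at 37 °C. Conidia were dislodged into sterile saline, the suspension was brought to 5 ml, and the microconidia were counted. This suspension was swabbed over Sabouraud dextrose agar plates poured 5 mm deep, and excess was decanted. Sterile 6 mm discs were charged with compound.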
Regarding `COc1cc(/C=C/C(=O)CC(=O)/C=C/c2ccc(OC(=O)[C@@H](N)C(C)C)c(OC)c2)ccc1O` [MONOVALINOYL CURCUMIN], the “inhibition zone (IZ)” value was 12 mm.

Another assay relates to Klebsiella aerogenes. As to the kind of experiment: Antibacterial activity against Klebsiella aerogenes at 20 umol/ml after 24 hrs by Kirby-Bauer's disk diffusion assay. Type of assay: functional. A digest of the protocol: as §1
With `COc1cc(/C=C/C(=O)CC(=O)/C=C/c2ccc(OC(=O)/C=C/C=C/c3ccc(O)c(O)c3)c(OC)c2)ccc1OC(=O)/C=C/C=C/c1ccc(O)c(O)c1`, the “inhibition zone (IZ)” value stood at 11 mm.
Still for that read-out and setting: the same measure for `COc1cc(/C=C/C(=O)CC(=O)/C=C/c2ccc(OC(=O)[C@@H](N)C(C)C)c(OC)c2)ccc1O` [MONOVALINOYL CURCUMIN]: 18 mm.

Another assay concerns Candida albicans. As to the kind of experiment: Antifungal activity against Candida albicans at 20 umol/ml after 48 hrs. In kind it is functional. A digest of the protocol: as §3
In the case of `COc1cc(/C=C/C(=O)CC(=O)/C=C/c2ccc(OC(=O)/C=C/C=C/c3ccc(O)c(O)c3)c(OC)c2)ccc1OC(=O)/C=C/C=C/c1ccc(O)c(O)c1`, the “inhibition zone (IZ)” value came to 16 mm.
For `COc1cc(/C=C/C(=O)CC(=O)/C=C/c2ccc(O)c(OC)c2)ccc1O` [CURCUMIN], the “inhibition zone (IZ)” value stood at 15 mm.

The test system of another assay is Enterobacter cloacae. As to the kind of experiment: Antibacterial activity against Enterobacter cloacae at 5 umol/ml after 24 hrs by Kirby-Bauer's disk diffusion assay. Type of assay: functional. A digest of the protocol: as §1
As for `COc1cc(/C=C/C(=O)CC(=O)/C=C/c2ccc(OC(=O)/C=C/C=C/c3ccc(O)c(O)c3)c(OC)c2)ccc1OC(=O)/C=C/C=C/c1ccc(O)c(O)c1`, the “inhibition zone (IZ)” value is on record as 12 mm.

The next assay has as its system Micrococcus. The assay is described as follows: Antibacterial activity against Micrococcus after 18 hrs by broth microdilution susceptibility test. In kind it is functional. Summed up:
as §2
For the compound `COc1cc(/C=C/C(=O)CC(=O)/C=C/c2ccc(OC(=O)/C=C/C=C/c3ccc(O)c(O)c3)c(OC)c2)ccc1OC(=O)/C=C/C=C/c1ccc(O)c(O)c1`, the MIC was determined as 10 mM (≈ 7450 µg/mL).
The same measure, in the same setting: the same measure for `COc1cc(/C=C/C(=O)CC(=O)/C=C/c2ccc(OC(=O)[C@@H](N)C(C)C)c(OC)c2)ccc1O` [MONOVALINOYL CURCUMIN]: 2.5 mM (≈ 1170 µg/mL).

The next assay deals with Micrococcus. The assay is described as follows: Antibacterial activity against Micrococcus at 20 umol/ml after 24 hrs by Kirby-Bauer's disk diffusion assay. Type of assay: functional. Summed up:
as §1
Consider `COc1cc(/C=C/C(=O)CC(=O)/C=C/c2ccc(OC(=O)/C=C/C=C/c3ccc(O)c(O)c3)c(OC)c2)ccc1OC(=O)/C=C/C=C/c1ccc(O)c(O)c1`, for which the “inhibition zone (IZ)” value turned out to be 16 mm.
For the compound `COc1cc(/C=C/C(=O)CC(=O)/C=C/c2ccc(OC(=O)[C@@H](N)C(C)C)c(OC)c2)ccc1O` [MONOVALINOYL CURCUMIN], the “inhibition zone (IZ)” value came out at 26 mm.

The next assay concerns Enterobacter cloacae. The assay is described as follows: Antibacterial activity against Enterobacter cloacae after 18 hrs by broth microdilution susceptibility test. In kind it is functional. Summed up: as §2
On to `COc1cc(/C=C/C(=O)CC(=O)/C=C/c2ccc(OC(=O)/C=C/C=C/c3ccc(O)c(O)c3)c(OC)c2)ccc1OC(=O)/C=C/C=C/c1ccc(O)c(O)c1`, for which the minimal inhibitory concentration (MIC) came out at 5 mM (≈ 3720 µg/mL).
Same read-out and setting: the same measure for `COc1cc(/C=C/C(=O)CC(=O)/C=C/c2ccc(OC(=O)[C@@H](N)C(C)C)c(OC)c2)ccc1O` [MONOVALINOYL CURCUMIN]: 2.5 mM (≈ 1170 µg/mL).

Another assay concerns Staphylococcus saprophyticus. As to the kind of experiment: Antibacterial activity against Staphylococcus saprophyticus at 20 umol/ml after 24 hrs by Kirby-Bauer's disk diffusion assay. In kind it is functional. A digest of the protocol:
as §1
With `COc1cc(/C=C/C(=O)CC(=O)/C=C/c2ccc(OC(=O)/C=C/C=C/c3ccc(O)c(O)c3)c(OC)c2)ccc1OC(=O)/C=C/C=C/c1ccc(O)c(O)c1`, the “inhibition zone (IZ)” value is 10 mm.

The test system of the next assay is Staphylococcus saprophyticus. The assay is described as follows: Antibacterial activity against Staphylococcus saprophyticus after 18 hrs by broth microdilution susceptibility test. Type of assay: functional. A digest of the protocol:
as §2
Take `COc1cc(/C=C/C(=O)CC(=O)/C=C/c2ccc(OC(=O)/C=C/C=C/c3ccc(O)c(O)c3)c(OC)c2)ccc1OC(=O)/C=C/C=C/c1ccc(O)c(O)c1`: the MIC came to 20 mM (≈ 14900 µg/mL).
Turning to `COc1cc(/C=C/C(=O)CC(=O)/C=C/c2ccc(OC(=O)[C@@H](N)C(C)C)c(OC)c2)ccc1O` [MONOVALINOYL CURCUMIN], the result was inactive.

In the next assay the test system is Micrococcus. The assay is described as follows: Antibacterial activity against Micrococcus at 10 umol/ml after 24 hrs by Kirby-Bauer's disk diffusion assay. In kind it is functional. Summed up: as §1
Turning to `COc1cc(/C=C/C(=O)CC(=O)/C=C/c2ccc(OC(=O)/C=C/C=C/c3ccc(O)c(O)c3)c(OC)c2)ccc1OC(=O)/C=C/C=C/c1ccc(O)c(O)c1`, the “inhibition zone (IZ)” value turned out to be 12 mm.
For the compound `COc1cc(/C=C/C(=O)CC(=O)/C=C/c2ccc(OC(=O)[C@@H](N)C(C)C)c(OC)c2)ccc1O` [MONOVALINOYL CURCUMIN], the “inhibition zone (IZ)” value amounted to 20 mm.
